In the library only some 1.3% were active in any assay of this set; here they are far more common.
AF4-AF9 inh: inhibitors of AF4 peptide binding to AF9, primary screen, biochemical, AlphaScreen, biotin-AF4 peptide, FLAG-AF9, single point; Protein AF-9 (Homo sapiens), P42568; inhibition, % at 10 µM; 350,000 compounds, 0.47% hits; AID 651704, 2012;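 active = every replicate reaching a set inhibition limit, whatever the replicate mean, cut at about 25% in these data; inconclusive = mean inhibition reaches that limit but some replicates miss it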
Target sequence (P42568 whole entry, looked up): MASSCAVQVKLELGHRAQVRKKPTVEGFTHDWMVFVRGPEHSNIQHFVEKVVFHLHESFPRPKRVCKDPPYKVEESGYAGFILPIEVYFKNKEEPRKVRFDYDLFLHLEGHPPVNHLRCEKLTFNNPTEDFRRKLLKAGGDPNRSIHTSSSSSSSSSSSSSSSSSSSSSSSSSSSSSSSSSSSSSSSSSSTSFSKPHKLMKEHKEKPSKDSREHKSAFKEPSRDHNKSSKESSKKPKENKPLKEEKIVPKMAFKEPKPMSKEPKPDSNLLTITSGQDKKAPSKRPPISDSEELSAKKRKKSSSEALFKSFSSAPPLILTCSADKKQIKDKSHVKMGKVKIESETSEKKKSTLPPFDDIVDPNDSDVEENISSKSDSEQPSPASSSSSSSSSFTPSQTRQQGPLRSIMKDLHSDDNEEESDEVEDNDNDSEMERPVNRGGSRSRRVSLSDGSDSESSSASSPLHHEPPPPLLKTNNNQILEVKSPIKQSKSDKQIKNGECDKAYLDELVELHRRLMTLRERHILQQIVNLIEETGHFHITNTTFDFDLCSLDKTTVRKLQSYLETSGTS
INS-1E GSIS act: GLuc luminescence reporter in INS-1E cells, primary screen for activators of glucose-dependent secretion of insulin; INS-1E GLuc reporter insulin secretion, 2-3 h; activation, % at 16.6 µM; 370,000 compounds, 0.61% hits;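 active = lowest replicate activation of at least 40%, so every replicate reaches that level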
RAD52 inh: RAD52 DNA annealing inhibitors, primary screen, biochemical, FRET, single point, set 2 | 360,000 compounds, 0.46% hits | DNA repair protein RAD52 homolog (Homo sapiens), P43351 | recombinant RAD52 DNA annealing, FRET fluorescence | inhibition, % at 18.7 µM;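 active = every replicate showing at least 50% inhibition; inconclusive = mean inhibition at least 50% but not in every replicate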
S100A4 MyoIIA: inhibitors of S100A4-myosin IIA peptide binding, primary screen, biochemical, fluorescence polarization, TAMRA-MyoIIA peptide; Protein S100-A4 (Homo sapiens), P26447; inhibition, % at 10.7 µM; 360,000 compounds, 0.14% hits;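 active = mean inhibition of at least 70% across replicates, with every replicate also reaching that level; inconclusive = mean inhibition reaches 70% but some replicates fall short; inactive = mean inhibition below 70%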
Target sequence (P26447 whole entry, looked up): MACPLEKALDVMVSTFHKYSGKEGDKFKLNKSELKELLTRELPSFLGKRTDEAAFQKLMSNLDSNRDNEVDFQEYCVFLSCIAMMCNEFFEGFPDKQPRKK
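assay system = human S100A4 monomer with TAMRA-labelled myosin IIA peptide | also added = labelled myosin peptide probe, 5 nM | incubation = 5 min between mix addition and reading | control set = DMSO and TFP controls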
RAD54 inh: inhibitors of human RAD54 branch migration, primary screen, biochemical, fluorescence, single point | DNA repair and recombination protein RAD54-like (Homo sapiens), Q92698 | 360,000 compounds, 0.14% hits | inhibition, % at 10.4 µM | RAD54 Holliday junction branch migration, FAM/BHQ fluorescence;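 active = mean normalized replicate activity at least 40 and at least half of replicates scoring 40 or more; inconclusive = only one of the two criteria met; inactive = mean below 40 and under half of replicates reaching 40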;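 also: inhibitors cause a drop in the FAM fluorescence signal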
DNA binding: DNA binding of candidate compounds, dose response, artefact control for RAD54 inhibitor project, biochemical, fluorescence polarization, cherry-pick | AC50, µM (highest dose often 35 µM) | 460 compounds, 8% hits | Acridine orange-DNA displacement, 20 min | shares compounds with RAD54 inh;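 active = signal drop giving an AC50 within twice the top valid tested concentration of each sample, actives reach about 35 µM in these data; inactive = activity opposite to expected, plus the rest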;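 also: polarization loss reports compound binding to salmon sperm DNA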
Of the large screens only hits and unclear results are named; the others gave an inactive call (follow-up assays come after a bar, where shown).

Cc1ccc(CN2CC(C(=O)Nc3ccc(S(=O)(=O)N4CCCCC4)cc3)CC2=O)cc1 (centres undefined)	none
O=C(Nc1cccc([N+](=O)[O-])c1)c1cc(S(=O)(=O)N2CCOCC2)cs1	RAD54 inh 57 | DNA binding inactive
Cc1noc(C)c1NC(=O)Nc1ccc2c(c1)CC(=O)N([C@@H](C)CO)C[C@@H](C)[C@@H](CN(C)S(=O)(=O)c1cn(C)cn1)O2	none (no result: AF4-AF9 inh, RAD52 inh, S100A4 MyoIIA)
CCC(=O)Nc1ccc2c(c1)C(=O)N(C)[C@@H]1CC[C@@H](CC(=O)NCC3CCCCC3)O[C@@H]1CO2	none
O=C(C[C@H]1CC[C@@H](NC(=O)C2CCOCC2)[C@H](CO)O1)Nc1ccc(-c2ccccc2)cc1	none
CCOC(=O)c1c(-c2ccccc2)oc2ccc(OCC)cc12	none (no result: AF4-AF9 inh, RAD52 inh, S100A4 MyoIIA)
C[C@H]1CN([C@@H](C)CO)C(=O)c2cccc(NC(=O)C3CCOCC3)c2O[C@@H]1CN(C)Cc1ccc(Cl)c(Cl)c1	none
Cc1ccc(S(=O)(=O)N2C[C@H](O)COC[C@H]3O[C@@H](CC(=O)NCC4CCCCC4)CC[C@@H]32)cc1	none
CO[C@@H]1CC[C@@H]2CCOc3c(C#N)cccc3C(=O)N(C)C[C@H](C)C(=O)N(C)C[C@@H]1O2	none
COc1ccc(CN(C)C[C@@H]2Oc3ccc(NC(=O)CCN4CCOCC4)cc3C(=O)N([C@H](C)CO)C[C@H]2C)cc1	none
CN(C)c1ccc(/C=C2\SC(=O)N(CC(O)Cn3c4ccccc4c4ccccc43)C2=O)cc1 (centres undefined)	none (no result: AF4-AF9 inh, RAD52 inh, S100A4 MyoIIA)
Nc1ccc(-c2nc3c(ccc4ccccc43)[nH]2)cc1	RAD54 inh 50 | DNA binding inactive
NNC(=O)c1oc2nc(-c3cccs3)cc(-c3ccco3)c2c1N	RAD54 inh inconclusive (no result: INS-1E GSIS act) | DNA binding inactive
O=C1CCCc2cnnn2COC[C@H](Cc2ccccc2)N1	none (no result: RAD54 inh)
COc1ccc(-c2ccc(C(=O)NCc3ccc(N4CCN(C)CC4)cc3)c3occc23)c(C)c1	AF4-AF9 inh 37 (no result: INS-1E GSIS act)
COc1ccc2c3c(n(C)c2c1)[C@@H](CO)N(C(=O)Nc1ccc(F)cc1)CC31CCN(Cc2cccnc2)CC1	AF4-AF9 inh 39 (no result: RAD52 inh, S100A4 MyoIIA, RAD54 inh)
Cc1ccc2oc(=O)c3cc(C(=O)NCCCN4C(C)CCCC4C)sc3c2c1 (centres undefined)	RAD54 inh 54 | DNA binding inactive
O=C(Nc1ccccc1[N+](=O)[O-])c1cc(S(=O)(=O)N2CCOCC2)cs1	none
CN(C)CCN(C(=O)c1ccc(S(=O)(=O)N(C)c2ccccc2)cc1)c1nc2cc3c(cc2s1)OCCO3	none
CN(C)CC#Cc1ccc([C@@H]2[C@H](CO)N3C(=O)CN(C(=O)c4ccccc4)C[C@@H]23)cc1	none (no result: RAD54 inh)
CC(C)C[C@@H]1CN=C(N)N1C[C@@H]1CCCN1C[C@H](C)N1C[C@@H](Cc2ccccc2)N(CCc2ccc(Cl)c(Cl)c2)C1=N	none (no result: AF4-AF9 inh, INS-1E GSIS act, RAD52 inh, S100A4 MyoIIA)
C/C=C/c1ccc([C@H]2[C@@H](CO)N[C@@H]2CN(CC)C(=O)c2ccccn2)cc1	none
NC(=O)c1ccc(Nc2nc(C(N)COCc3ccccc3)cs2)cc1 (centres undefined)	none (no result: INS-1E GSIS act)
CCN(CC)CCn1c2ccccc2c2nc3ccc([N+](=O)[O-])cc3cc21	RAD54 inh inconclusive | DNA binding inactive
c1ccc2c(c1)[nH]c1c(N3CCN(C4CCCCC4)CC3)ncnc12	RAD54 inh inconclusive (no result: AF4-AF9 inh, RAD52 inh, S100A4 MyoIIA) | DNA binding inactive
CN(C)C(=O)c1cccc(-c2ccc3n(c2=O)C[C@H]2[C@H](CO)[C@@H](C(=O)NCC4CC4)N[C@@H]32)c1	none
CN1CCN(c2ncnc3c2[nH]c2ccc(F)cc23)CC1	RAD54 inh 76 (no result: AF4-AF9 inh, INS-1E GSIS act, RAD52 inh, S100A4 MyoIIA) | DNA binding inactive
Cc1ccc2oc(=O)c3cc(C(=O)NCCCN4CCN(C)CC4)sc3c2c1	RAD54 inh 62 | DNA binding inactive
CCOCCCNC(=S)Nc1ccc2nc(N3CCCC3)cc(C)c2c1	RAD54 inh 60 (no result: AF4-AF9 inh, RAD52 inh, S100A4 MyoIIA) | DNA binding inactive
CCN1CCN(c2cc(C)c3cc(NC(=S)N4CCCC4)ccc3n2)CC1	none (no result: RAD54 inh)
Cc1ccc(-c2nc(N3CCN(C)CC3)c3ccccc3n2)cc1	RAD54 inh 57 | DNA binding inactive
CCOC(=O)c1c(C)n(C)c2ccc(OCC(O)CN3CCN(C)CC3)cc12 (centres undefined)	RAD54 inh inconclusive | DNA binding inactive
CCc1nc(Nc2ccncc2)c2oc3ccccc3c2n1	RAD54 inh 66 (no result: AF4-AF9 inh, RAD52 inh, S100A4 MyoIIA) | DNA binding inactive
CCCCN(CC)CCNC(=O)c1cc2c(=O)[nH]c3ccccc3c2s1	none
Cc1noc(C)c1S(=O)(=O)Nc1ccc2c(c1)C(=O)N([C@@H](C)CO)C[C@H](C)[C@@H](CN(C)C(=O)Nc1ccc(C(F)(F)F)cc1)OCCCC[C@@H](C)O2	none
Cc1cccc2cc3c(N)c(C#N)sc3nc12	RAD54 inh 71 (no result: AF4-AF9 inh, INS-1E GSIS act, RAD52 inh, S100A4 MyoIIA) | DNA binding inactive
CCCN(CCC)CCCNC(=O)c1cc2c(=O)[nH]c3ccccc3c2s1	RAD54 inh 51 | DNA binding inactive
CC(=O)Nc1ccc2cc3ccc(NC(C)=O)cc3nc2c1	RAD54 inh 51 | DNA binding inactive
COc1ccc(CN(C)C[C@H]2Oc3ccc(NC(=O)Nc4ccc(OC)cc4)cc3C(=O)N([C@H](C)CO)C[C@H]2C)cc1	none
Cc1ccc(S(=O)(=O)Nc2ccc3c(c2)C(=O)N([C@H](C)CO)C[C@H](C)[C@@H](CN(C)Cc2ccc4c(c2)OCO4)OCCCC[C@H](C)O3)cc1	none
CCCN1CCCCC(NC(=O)c2c(F)cccc2F)C1=O (centres undefined)	S100A4 MyoIIA 107 (no result: AF4-AF9 inh, RAD54 inh)
CCN1CCN(CCCNC(=O)c2cc3c(=O)oc4ccc(C)cc4c3s2)CC1	RAD54 inh 53 | DNA binding inactive
CCn1c(=O)c2cc(C(=O)NCCN(C)C)sc2c2ccccc21	RAD54 inh 53 | DNA binding inactive
Cc1ccc(OCC(=O)Nc2cccc(-c3nnc(-c4ccccc4)o3)c2)c(C)c1	RAD54 inh inconclusive (no result: AF4-AF9 inh, INS-1E GSIS act, RAD52 inh, S100A4 MyoIIA) | DNA binding inactive
O=C(Nc1cccc(Br)c1)c1cc(S(=O)(=O)N2CCOCC2)cs1	RAD54 inh 52 | DNA binding inactive
COc1ccccc1Nc1nc(NCC2CCCO2)c2ccccc2n1 (centres undefined)	RAD54 inh 67 | DNA binding inactive
COc1ccc(CNc2ncc(-c3ccc(F)cc3)n2C)cc1OC	none
O=C(Nc1ccccc1)c1cc(S(=O)(=O)N2CCOCC2)cs1	RAD54 inh inconclusive (no result: AF4-AF9 inh, RAD52 inh, S100A4 MyoIIA) | DNA binding inactive
C[C@H](O)C#Cc1cnc2c(c1)C(=O)N([C@H](C)CO)C[C@@H](C)[C@@H](CN(C)Cc1ccccn1)O2	none
CCN(CC)CCNCc1ccc(Br)cc1OCC(=O)NCc1ccccc1	INS-1E GSIS act 62
CCN1CCN(C(=S)Nc2ccc3nc(N4CCN(CC)CC4)cc(C)c3c2)CC1	RAD54 inh 62 (no result: AF4-AF9 inh, RAD52 inh, S100A4 MyoIIA) | DNA binding inactive
CC(=O)Nc1ccc2ccccc2c1	none (no result: AF4-AF9 inh, INS-1E GSIS act, RAD52 inh, S100A4 MyoIIA)
C[C@H](CO)N1C[C@H](C)[C@@H](CN(C)Cc2ccc(F)cc2)Oc2ncc(-c3ccccc3F)cc2C1=O	none

Bioassay records (PubChem)
